Assay results from ChEMBL document CHEMBL3739310, “Deguelins, Natural Product Modulators of NF1-Defective Astrocytoma Cell Growth Identified by High-Throughput Screening of Partially Purified Natural Product Extracts” (J Nat Prod, 2015).
One block for each compound: values may come before it. The source made the active and inactive calls. The calls are words filed in the database; no cut-off is given here.

Tests used:
[1] = Induction of ROS generation in Nf1 defective and Trp53 defective mouse KR158 cells at 10 uM after 6 hrs DCFDA fluorogenic dye-based fluorimetric analysis; assay type: functional
Method in brief: (§1)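 Cells plated at 1000/well in black-wall, clear-bottom, polylysine-coated 384-well plates and treated 6 h with 10 μM compound or DMSO control. Carboxymethyl H2DCFDA (10 mM stock in DMSO) added at 25 μM final for the last 1 h. After two PBS washes, cell-associated fluorescence read bottom-mode at Ex 495/Em 529 nm. Result expressed as T/C ratio versus untreated controls, means ± SD.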

[2] = Growth inhibition of Nf1 defective and Trp53 defective mouse K1492 cells after 2 days by XTT assay; settings: K1492, 2 days
[3] = Induction of ROS generation in Nf1 defective and Trp53 defective mouse K5001 cells at 10 uM after 6 hrs by DCFDA fluorogenic dye-based fluorimetric analysis; assay type: functional; method in brief: as §1
[4] = Growth inhibition of Nf1 defective and Trp53 defective mouse primary astrocytes after 2 days by XTT assay; settings: Astrocyte
[5] = Induction of ROS generation in Nf1 defective and Trp53 defective mouse K1492 cells at 10 uM after 6 hrs DCFDA fluorogenic dye-based fluorimetric analysis; assay type: functional; method in brief: as §1
KR158 = experiment: Induction of apoptosis in Nf1 defective and Trp53 defective mouse KR158 cells assessed as DNA fragmentation at 10 uM up to 48 hrs by ELISA; assay type: functional, cell-based
[6] = target: RAC-alpha serine/threonine-protein kinase (Mus musculus) (UniProt P31750); experiment: Inhibition of AKT phosphorylation in Nf1 defective and Trp53 defective mouse K1492 cells; assay type: cell-based
[7] = Growth inhibition of Nf1 defective and Trp53 defective mouse K5001 cells after 2 days by XTT assay; settings: K5001, 2 days
[8] = Growth inhibition of Nf1 defective and Trp53 defective mouse KR158 cells after 2 days by XTT assay; settings: KR158, 2 days
K5001 = experiment: Induction of apoptosis in mouse Nf1 defective and Trp53 defective K5001 cells assessed as DNA fragmentation at 10 uM up to 48 hrs by ELISA; assay type: functional, cell-based
[9] = target: RAC-alpha serine/threonine-protein kinase (Mus musculus) (UniProt P31750); experiment: Inhibition of AKT phosphorylation in Nf1 defective and Trp53 defective mouse K5001 cells; assay type: cell-based
[10] = Growth inhibition of Nf1 defective and Trp53 defective mouse KR158 cells at 80 uM after 2 days by XTT assay; settings: KR158, 2 days, read-out: GI

Sequence of RAC-alpha serine/threonine-protein kinase (Mus musculus) (P31750 whole entry): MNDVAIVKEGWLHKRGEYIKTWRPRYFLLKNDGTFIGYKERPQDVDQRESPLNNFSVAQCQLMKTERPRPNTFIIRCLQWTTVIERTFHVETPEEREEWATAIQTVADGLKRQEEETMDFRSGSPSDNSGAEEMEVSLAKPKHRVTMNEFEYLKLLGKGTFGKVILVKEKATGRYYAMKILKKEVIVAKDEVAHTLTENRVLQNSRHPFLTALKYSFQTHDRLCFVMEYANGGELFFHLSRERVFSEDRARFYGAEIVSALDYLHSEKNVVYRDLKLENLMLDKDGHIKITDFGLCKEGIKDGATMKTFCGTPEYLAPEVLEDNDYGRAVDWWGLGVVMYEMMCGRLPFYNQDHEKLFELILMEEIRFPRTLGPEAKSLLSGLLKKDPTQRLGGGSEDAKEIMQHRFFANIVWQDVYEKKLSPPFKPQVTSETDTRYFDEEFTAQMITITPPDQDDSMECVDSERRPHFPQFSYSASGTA

SMILES: COc1cc2c(cc1OC)[C@@H]1C(=O)c3ccc4c(c3O[C@@H]1CO2)C=CC(C)(C)O4 [DEGUELIN]
fold change (FC) [1]: 3.9 | IC50 [2]: > 80 µM | fold change (FC) [3]: 3.5 | IC50 [4]: > 80 µM | fold change (FC) [5]: 5.6 | Activity (KR158): inactive | inhibition [6]: inactive | IC50 [7]: 1.2 µM | IC50 [8]: 12.6 µM | Activity (K5001): inactive | inhibition [9]: inactive

inhibition [6]: inactive | inhibition [9]: inactive
SMILES: COc1cc2c(cc1OC)-c1c(oc3c4c(ccc3c1=O)OC(C)(C)C=C4)CO2 [DEHYDRODEGUELIN]
IC50 [2]: > 80 µM | IC50 [4]: > 80 µM | Activity (KR158): inactive | inhibition of growth at 80 µM [10]: 40% | IC50 [7]: 1.2 µM | IC50 [8]: > 80 µM | Activity (K5001): inactive
